The values that follow come from ChEMBL document CHEMBL3763053, “Synthesis of diacylated γ-glutamyl-cysteamine prodrugs, and in vitro evaluation of their cytotoxicity and intracellular delivery of cysteamine” (Eur J Med Chem, 2016).

Broadly, the EC50 is the midpoint of the concentration-response curve. The pKa is the pH at which an ionisable group is half protonated. A high value points to a group that holds its proton tightly. The term logD denotes the decadic logarithm of the distribution of all forms, ionised or not, between an organic phase and buffer at a given pH. Low readings indicate lower lipophilicity, high ones higher lipophilicity. What is called logP is the decadic logarithm of the partition coefficient of the neutral form, usually between octanol and water. Higher therefore signals a more lipophilic compound.

In data set [1] the test system is HaCaT. The data set can be described thus: Cytotoxicity against human HaCaT cells assessed as reduction in cell viability after 48 hrs by MTT assay. The data set is classed as cell-based. Summed up:
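HaCaT keratinocytes were exposed for 48 h at 37 °C under 5% CO2 to test agents dissolved in medium. Nine twofold serial dilutions ran from 500 down to 1.95. Cells were then rinsed with PBS (pH 7.4) and given MTT at 0.5 mg/mL in PBS for 10 min in the dark, then read at 595 nm. Survival is a percentage of control wells, averaged over 12 replicates. EC50 came from non-linear regression of dose-response curves.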
Background: Tetrazolium assays rely on reduction of a dye to a coloured formazan, in cell work by metabolically active cells.

Data set [2] can be described thus: Dissociation constant, pKa of compound at pH 2 to 12 at 1 to 2 mg by potentiometric titration method. The format is physicochemical. In short, it runs like this:
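Accurately weighed sample loaded into an automated Sirius T3 for pH-metric analysis, using automated acid-base titration. The pKa was computed from the titration data. The value is the mean of 3 titrations.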

The nature of data set [3]: Lipophilicity, log D of compound at pH 7.4. Conditions: buffer.
Data set [4] can be described thus: Prodrug activation in human PT37 cells assessed as intracellular cysteamine-CMQT formation at 20 uM incubated for 2 to 24 hrs by HPLC analysis. The format is cell-based. Conditions: pt37, 20 µM. Summed up:
(§1)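 PT37 normal human proximal tubule cells were grown in DMEM/F12 with 2 mM L-glutamine, penicillin-streptomycin and 10% heat-inactivated FCS at 37 °C under 5% CO2. Confluent monolayers got […] test agent in medium at 37 °C for 0, 2, 6, 16 or 24 h. Cells were trypsin-harvested, lysed and centrifuged. Pellet protein was measured by Bradford against BSA standards. Supernatant thiols were reduced with NaBH4, derivatised with CMQT and analysed by HPLC with UV and fluorescence detection. Results are nmol/mg protein, n=3.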

The nature of data set [5]: physchem. Conditions: octanol/water, pH 2.
The subject of data set [6] is Serum. Nature of the data set: Prodrug activation in fetal bovine serum containing medium assessed as cysteamine formation after 24 hrs by LC-MS analysis. On the set-up: species or system Bos taurus. Conditions: cattle. Summed up: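 Prodrug was incubated in medium containing fetal bovine serum for up to 24 h. Hydrolysis and cysteamine release were monitored by LC-MS.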

Data set [7] in a line: Prodrug activation in human PT37 cells assessed as intracellular cysteamine-CMQT formation per mg protein at 20 uM after 6 hrs by HPLC analysis. Conditions: pt37, 6 h. The format is cell-based. Summed up:
as §1

Data set [8] in a line: Prodrug activation in human PT37 cells assessed as intracellular cysteamine-CMQT formation per mg protein at 20 uM after 24 hrs by HPLC analysis. The data set is classed as cell-based. Conditions: pt37, 24 h. Summed up:
as §1

Data set [9] can be described thus: Drug metabolism in water assessed as oxidation of cysteamine by measuring cysteamine-CMQT level at pH 4.66 at 0.01 M after 1 hr by HPLC-UV method. The data set is classed as physicochemical. Conditions: buffer, pH 4.66, 1 h.
A short description of data set [10]: Drug metabolism in water assessed as oxidation of cysteamine by measuring cysteamine-CMQT level at pH 4.66 at 0.01 M after 3 hrs by HPLC-UV method. The data set is classed as physicochemical. Conditions: buffer, pH 4.66, 3 h.
The nature of data set [11]: Prodrug activation in human PT37 cells assessed as intracellular cysteamine-CMQT formation at 20 uM after 2 hrs by HPLC analysis. The data set is classed as cell-based. Conditions: pt37, 2 h. Summed up:
as §1

In the case of `CCOC(=O)[C@@H](N)CCC(=O)NCCSC(=O)C(C)(C)C.Cl`, in [1] (Homo sapiens, HaCaT, 48 h), the concentration giving a half-maximal response (EC50) was 228 µM. This compound also showed a pKa in data set [2] of 8.9. In data set [3], this compound returned a logD of -0.29. For the same compound, the Drug metabolism entry in [4] is “metabolite_detected”. This compound returned a logP in data set [5] of 1.22.

Take `CCCOC(=O)[C@@H](N)CCC(=O)NCCSC(C)=O.Cl`: the EC50 in data set [1] (Homo sapiens, HaCaT, 48 h) is 548 µM. Further, in data set [2], the pKa turned out to be 8.8. In addition, the logD in data set [3] is -1.21. For the same compound, the Drug metabolism result in data set [4] is recorded as “metabolite_detected”. The compound also had a lipophilicity (logP) in data set [5] of 0.21.

Turning to `CCCCOC(=O)[C@@H](N)CCC(=O)NCCSC(C)=O.Cl`, in data set [1] (Homo sapiens, HaCaT, 48 h), the half-maximal effective concentration (EC50) was determined as 563 µM. In [2], this compound came in with a pKa of 8.69. In data set [3], this compound showed a logD of -0.88. Further, the Drug metabolism entry in data set [4] was “metabolite_detected”. The compound also yielded a lipophilicity (logP) in [5] of 0.43.

Turning to `Cl.Cl.NCCS`, the Drug metabolism entry in [4] was “metabolite_notdetected”.

As for `CCOC(=O)[C@@H](N)CCC(=O)NCCSC(C)=O.Cl`, the 50% effective concentration (EC50) in data set [1] (Homo sapiens, HaCaT, 48 h) was found to be 1730 µM. In data set [2], the pKa came to 8.94. The compound further had a logD in data set [3] of -1.44. For the same compound, the Drug metabolism result is “metabolite_notdetected” in data set [6] and “metabolite_detected” in [4]. In [5], the logP amounted to 0.11.

Consider `CCCOC(=O)[C@@H](N)CCC(=O)NCCSC(=O)c1ccccc1`, for which, in data set [1] (Homo sapiens, HaCaT, 48 h), the EC50 came out at 75 µM.

On to `CCCOC(=O)[C@@H](N)CCC(=O)NCCSC(=O)C(C)(C)C`, for which the concentration for a half-maximal effect (EC50) in data set [1] (Homo sapiens, HaCaT, 48 h) worked out at 152 µM.

Regarding `N[C@@H](CCC(=O)NCCS)C(=O)O`, the Drug metabolism entry in data set [6] is reported as “metabolite_notdetected”.

Take `Cl.NCCS` [CYSTEAMINE HYDROCHLORIDE]: the EC50 in data set [1] (hacat) was found to be 309 µM. The compound further registered a pKa in data set [2] of 8.15. Besides, the Drug metabolism in data set [7] was 0.84 nmol/mg; in [8], 0.22 nmol/mg; in [9], 50%; in [10], “metabolite_notdetected”; in [11], “metabolite_detected”.

`CCCCOC(=O)[C@@H](N)CCC(=O)NCCSC(=O)c1ccccc1`: the EC50 in data set [1] (Homo sapiens, HaCaT, 48 h) was 97 µM.

`CCCCOC(=O)[C@@H](N)CCC(=O)NCCSC(=O)C(C)(C)C`: in [1] (Homo sapiens, HaCaT, 48 h), the EC50 was found to be 102 µM.

In the case of `CCOC(=O)[C@@H](N)CCC(=O)NCCSC(=O)c1ccccc1.Cl`, in data set [1] (Homo sapiens, HaCaT, 48 h), the EC50 was determined as 331 µM. Further, the pKa in data set [2] is 8.85. In data set [3], this compound displayed a logD of -0.37. In addition, in [4], the Drug metabolism result is recorded as “metabolite_detected”. The logP in data set [5] was found to be 1.09.
